Assays:
HeLa cells [1] = experiment: Flow cytometric analysis of cell cycle distribution; type: cell-based, human; conditions: 24 h treatment, evident at 500 nM
Method in brief: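 HeLa cells (5 × 10^5) exposed to a range of test compound concentrations for 24 h, collected, and fixed in ice-cold 70% ethanol. Treated with lysis buffer containing RNase A and 0.1% Triton X-100, stained with PI, then analysed by flow cytometry. Phase distribution taken from DNA histograms. Mean ± SEM of two independent experiments.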

HeLa cells [2] = experiment: Apoptosis assay; type: cell-based, human; conditions: 24 h incubation, further increased at 48 h
[3] = tested on: L1210, FM3A, CEM and HeLa cell lines; experiment: Antiproliferative activity over the panel of four cancer cell lines; type: cell-based
Method in brief: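 Cells were seeded at 300,000–500,000 cells/mL with serial dilutions of test compound and incubated at 37 °C: 2 days for L1210 and FM3A, 3 days for CEM, and 4 days for HeLa. Cell number was counted with a Coulter counter. For each line, IC50 was the concentration that inhibited proliferation by 50%.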

HeLa cells [4] = experiment: Mitochondrial membrane potential; type: cell-based, human; conditions: 100–250 nM, 6-48 h
Method in brief: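 HeLa cells treated with test compound for 6, 12, 24 or 48 h, then stained with the lipophilic cationic probe JC-1. Mitochondrial potential read by flow cytometry. Data are mean ± SEM of three independent experiments.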

HeLa cells [5] = experiment: ROS production; type: cell-based, human; conditions: 250 nM, starting after 12–24 h
HeLa cells [6] = experiment: Western blot analysis of cell cycle checkpoint and apoptosis proteins; type: cell-based, human

With COC(=O)c1sc(-c2ccccc2)cc1Nc1cc(OC)c(OC)c(OC)c1 [Compound 4a, Methyl 5-phenyl-3-[(3,4,5-trimethoxyphenyl)amino]thiophene-2-carboxylate] the “Effect on cell cycle progression” value (HeLa cells [1]) was “induced a G2/M arrest” and the “Induction of apoptosis (annexin-V/PI)” value (HeLa cells [2]) was “induced a significant proportion of apoptotic cells”.
For COC(=O)c1sc(-c2cccs2)cc1Nc1cc(OC)c(OC)c(OC)c1 [Compound 4c, Methyl 4-[(3,4,5-trimethoxyphenyl)amino]-[2,2′-bithiophene]-5-carboxylate], the IC50 ([3]; read-out: mean IC50 value (antiproliferative activity), mean over cell lines) was 140 nM, the “Effect on cell cycle progression” value (HeLa cells [1]) was “induced a G2/M arrest” and the “Induction of apoptosis (annexin-V/PI)” value (HeLa cells [2]) was “induced a significant proportion of apoptotic cells”. The “Mitochondrial depolarization (cells with low Δψmt)” value (HeLa cells [4]) was “time-dependent increase in the percentage of cells with low Δψmt”, the ROS production (HeLa cells [5]) was “induced significant production of ROS” and the PARP cleavage (HeLa cells [6]) was “concentration-and time-dependent cleavage of PARP”. For the same compound, the “cyclin B1 expression” value (HeLa cells [6]; 24 h, concentration-dependent, marked reduction at 48 h) was “increase in cyclin B1 expression”, the cdc25c expression (HeLa cells [6]; 24 h, even at 100 nM) was “marked reduction in the expression of phosphatase cdc25c” and the “phosphorylated Cdk1” value (HeLa cells [6]; 24 h and 48 h, 250 nM) was “decrease in the phosphorylated form of cyclin dependent kinase-1”. For the same compound, the “expression of anti-apoptotic proteins Bcl-2 and Mcl-1” value (HeLa cells [6]; starting after 24 h, even at 0.1 μM) was “decreased”.
With COC(=O)c1sc(-c2ccc(C)cc2)cc1Nc1cc(OC)c(OC)c(OC)c1 [Compound 4i, Methyl 5-(p-tolyl)-3-[(3,4,5-trimethoxyphenyl)amino]thiophene-2-carboxylate] the “Effect on cell cycle progression” value (HeLa cells [1]) was “induced a G2/M arrest” and the “Induction of apoptosis (annexin-V/PI)” value (HeLa cells [2]) was “induced a significant proportion of apoptotic cells”.
In the case of COC(=O)c1sc(-c2cc(OC)c(OC)c(OC)c2)cc1Nc1cc(OC)c(OC)c(OC)c1 [Compound 4p, Methyl 5-(3,4,5-trimethoxyphenyl)-3-[(3,4,5-trimethoxyphenyl)amino]thiophene-2-carboxylate], the “antiproliferative activity (in words)” value ([3]; four cancer cell lines) is reported as “not active”.

Reference: publication PMC5791907 (European journal of medicinal chemistry, 2018)
